# Active and inactive are the calls of the source. The calls are words filed in the database; no cut-off is given here.
# Columns and labels:
# [1] = tested on: INS-1E; assay: (§1) Cytoprotective activity in rat INS-1E cells assessed as suppression of recombinant rat IL-1beta/recombinant mouse IFN-gamma and TNF-alpha-induced caspase-3 expression after 48 hrs by Caspase-Glo 3/7 assay; format: functional, cell-based
# Procedure, shortened: (§2)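 INS-1E cells were given the 48 h cytokine cocktail (IL-1β 20 ng/mL, INF-γ 50 ng/mL, TNF-α 50 ng/mL) with rising compound concentrations. Caspase-3 activity, as a direct apoptosis readout, was normalized to untreated controls. Mean ± SD of 12 independent wells.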
# [2] = as §1; format: functional, cell-based; conditions: for IC50: Rattus norvegicus, INS-1E, 48 h; procedure, shortened: as §2
# [3] = tested on: INS-1E; assay: (§3) Cytoprotective activity in rat INS-1E cells assessed as increase in recombinant rat IL-1beta/recombinant mouse IFN-gamma and TNF-alpha-suppressed glucose-stimulated insulin secretion preincubated for 48 hrs followed by KRBH buffer addition without glucose for 2 hrs and subsequently incubated with KRBH buffer in presence of glucose for 1 hr by ELISA; format: functional, cell-based
# Procedure, shortened: (§4)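 Cytokine-exposed INS-1E cells (48 h; IL-1β 20 ng/mL, INF-γ 50 ng/mL, TNF-α 50 ng/mL) were co-treated with a compound dose series, and glucose-stimulated insulin secretion was measured. EC50 and maximum activity were derived from the dose-response. Mean ± SD of 2 independent experiments.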
# [4] = as §3; format: functional, cell-based; conditions: for EC50: Rattus norvegicus, INS-1E; procedure, shortened: as §4
# [5] = tested on: INS-1E; assay: (§5) Cytoprotective activity in rat INS-1E cells assessed as restoration of recombinant rat IL-1beta/recombinant mouse IFN-gamma and TNF-alpha-suppressed ATP level after 48 hrs by Cell Titer-Glo assay; format: functional, cell-based
# Procedure, shortened: (§6)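 INS-1E rat insulinoma cells exposed 48 h to IL-1β 20 ng/mL, INF-γ 50 ng/mL and TNF-α 50 ng/mL, with or without increasing compound concentrations. Cellular ATP was measured as a viability surrogate and normalized to untreated controls.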
# [6] = as §5; format: functional, cell-based; conditions: for EC50: Rattus norvegicus, INS-1E, 48 h; procedure, shortened: as §6
# [7] = tested on: INS-1E; assay: (§7) Cytoprotective activity in rat INS-1E cells assessed as suppression of recombinant rat IL-1beta/recombinant mouse IFN-gamma and TNF-alpha-induced nitrite production after 48 hrs by Griess assay; format: functional, cell-based
# Procedure, shortened: (§8)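 Nitrite production was measured in INS-1E cells after 48 h with IL-1β 20 ng/mL, INF-γ 50 ng/mL and TNF-α 50 ng/mL plus increasing compound concentrations. Mean ± SD of 12 independent wells.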
# [8] = as §7; format: functional, cell-based; conditions: for IC50: Rattus norvegicus, INS-1E, 48 h; procedure, shortened: as §8
# [9] = as §3, with “secretion at 5 uM” for “secretion”, “ELISA relative to control” for “ELISA”; format: functional
# Procedure, shortened: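 After 48 h exposure to the cytokine cocktail (IL-1β 20 ng/mL, INF-γ 50 ng/mL, TNF-α 50 ng/mL) with 5 µM compound added, INS-1E insulin secretion was measured at low (2) and high (16) glucose. Results are compared with untreated and no-cytokine cells. Mean ± SD of 2 independent experiments.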
# [10] = tested on: INS-1E; assay: Cytoprotective activity in rat INS-1E cells assessed as restoration of recombinant rat IL-1beta/recombinant mouse IFN-gamma and TNF-alpha-suppressed ATP level at 2 uM after 48 hrs by Cell Titer-Glo assay; format: functional, cell-based; procedure, shortened: as §6
SMILES,Activity [1],%max [2] [%],IC50 [2] [µM],Activity [3],%max [4] [%],EC50 [4] [µM],Activity [5],%max [6] [%],EC50 [6] [µM],Activity [7],%max [8] [%],IC50 [8] [µM],%max [3],fold change (FC) [9],Activity [10]
Cc1cc2nc(-c3ccc(C(=O)N/N=C/c4cccc(O)c4O)cc3)[nH]c2cc1C,Dose-dependent effect,82,9.48,Dose-dependent effect,84,8.32,Dose-dependent effect,89,3.17,Dose-dependent effect,79,11.4,–,–,–
COc1ccc(O)c(/C=N/NC(=O)c2ccc(-c3nc4cc(C)c(C)cc4[nH]3)cc2)c1,–,12,> 30,–,–,–,–,61,25.3,–,20,> 30,inactive,–,–
Cc1cc2nc(-c3ccc(C(=O)N/N=C/c4cc(O)c(O)c(O)c4)cc3)[nH]c2cc1C,Dose-dependent effect,68,18.5,Dose-dependent effect,91,5.41,Dose-dependent effect,98,0.968,Dose-dependent effect,85,9.47,–,>3,Active
Cc1cc2nc(-c3ccc(C(=O)N/N=C/c4cc(O)ccc4O)cc3)[nH]c2cc1C,Dose-dependent effect,84,8.81,Dose-dependent effect,71,13.3,Dose-dependent effect,93,2.57,Dose-dependent effect,71,17.3,–,–,–
Cc1cc2nc(-c3ccc(C(=O)N/N=C/c4ccc(O)cc4O)cc3)[nH]c2cc1C,–,75,16.4,–,64,–,–,86,7.28,–,72,17.5,–,–,–
COc1ccc(/C=N/NC(=O)c2ccc(-c3nc4cc(C)c(C)cc4[nH]3)cc2)c(O)c1,–,15,> 30,–,–,–,–,54,29.3,–,18,> 30,inactive,–,–
Cc1cc2nc(-c3ccc(C(=O)N/N=C/c4ccc(O)c(O)c4)cc3)[nH]c2cc1C,–,22,> 30,–,53,–,–,73,16.7,–,68,17.6,–,–,–

# — ChEMBL document CHEMBL3616384, “Benzimidazole derivatives protect against cytokine-induced apoptosis in pancreatic β-Cells” (Bioorg Med Chem Lett, 2015)
